The results in this text go back to PubChem BioAssay AID588422 (The Scripps Research Institute Molecular Screening Center, 2011).

The assay concerns the target Protein-arginine deiminase type-4 (Homo sapiens) (UniProt Q9UM07). Nature of the assay: PAD4 enzyme inhibition potency, late-stage follow-up, biochemical, BAEE substrate, citrulline absorbance, 0-60 µM range (AID 588422). As to conditions: recombinant PAD4, BAEE citrulline colorimetric absorbance. The procedure, abridged: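 Material: recombinant PAD4. Amount: 0.2 µM enzyme. Measured by: citrulline colour reaction, A540. Schedule: 15 min preincubation, 15 min substrate reaction. Controls: DMSO-treated enzyme as uninhibited reference. Replicates: duplicate measurements per concentration. Medium: Tris pH 7.6, 2 mM DTT, 10 mM CaCl2.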

The source made the active and inactive calls.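 Rule for the calls: active = IC50 at or below 1 µM; inactive = the rest.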

Protein-arginine deiminase type-4 (Homo sapiens), sequence (Q9UM07 whole entry, looked up): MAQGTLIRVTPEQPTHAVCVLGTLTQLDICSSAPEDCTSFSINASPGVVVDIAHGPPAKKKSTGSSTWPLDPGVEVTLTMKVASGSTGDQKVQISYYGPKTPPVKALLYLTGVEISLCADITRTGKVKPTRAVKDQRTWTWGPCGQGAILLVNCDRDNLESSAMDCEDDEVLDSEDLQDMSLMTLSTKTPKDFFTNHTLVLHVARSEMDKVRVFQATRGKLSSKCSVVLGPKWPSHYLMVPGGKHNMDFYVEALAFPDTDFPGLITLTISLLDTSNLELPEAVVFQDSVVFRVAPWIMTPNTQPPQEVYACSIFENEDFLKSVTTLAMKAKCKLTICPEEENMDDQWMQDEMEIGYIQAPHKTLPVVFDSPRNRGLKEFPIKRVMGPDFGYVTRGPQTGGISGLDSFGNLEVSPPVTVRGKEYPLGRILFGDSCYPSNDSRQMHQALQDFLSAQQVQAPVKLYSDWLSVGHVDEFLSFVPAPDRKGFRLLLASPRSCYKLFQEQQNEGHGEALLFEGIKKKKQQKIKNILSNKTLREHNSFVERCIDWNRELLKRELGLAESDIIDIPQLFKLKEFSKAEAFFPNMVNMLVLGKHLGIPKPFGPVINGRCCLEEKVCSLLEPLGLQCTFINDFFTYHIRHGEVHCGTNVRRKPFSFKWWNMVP

With `COC(=O)c1cccc(-c2ccc3c(n2)C(=O)C(Br)=CC3=O)n1`, the IC50 entry was “inactive”.
